Rin1 Abl inh = human Rin1-Abl interaction inhibition; TR-FRET Rin1/Abl binding, biochemical; 360,000 compounds, 0.4% hits; inhibition, % at 7.35 µM; in the data active = inhibition above about 5%, passing the limit was not always enough
MBD2 DNA inh = blocks human MBD2 binding to methylated DNA; Q9UBB5; TR-FRET, MBD2 binding to methylated oligonucleotide; inhibition, % at 4.4 µM; 370,000 compounds, 0.31% hits; AID 686964; in the data active = inhibition above about 13%
LEDGF integ inh = blocks HIV-1 LEDGF/p75-dependent DNA integration; TR-FRET IN-LEDGF/p75 DNA integration, Eu/Cy5; inhibition, % at 3.7 µM; AID 743269; 370,000 compounds, 0.64% hits;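 active = inhibition above the screen-wide mean plus 3 SD, cut at about 13% in these data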;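 note: signal is the Cy5 over europium emission ratio at 671 and 618 nm; 0% = plate median of compound wells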
UHRF1 binding = human UHRF1 methylated DNA binding inhibitors; Q96T88; 370,000 compounds, 0.75% hits; inhibition, % at 4.4 µM; UHRF1 binding to methylated oligo, TR-FRET; in the data active = inhibition above about 21%;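 note: UHRF1 SRA domain binding a hemimethylated CpG hairpin DNA probe; 0% = median of test compound wells and 100% = reference inhibitor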
TDP2 absorb = blocks human TDP2 phosphodiesterase activity; inhibition, % at 12.8 µM; AID 720702; recombinant TDP2, T5PNP hydrolysis, p-nitrophenol absorbance 415 nm; 370,000 compounds, 0.34% hits; O95551;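 active = inhibition above the mean of all tested compounds plus 3 SD, set per campaign, cut at about 25% in these data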;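 note: 0% = DMSO with enzyme and 100% = buffer with substrate but no TDP2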
Target sequence (O95551 whole entry, looked up): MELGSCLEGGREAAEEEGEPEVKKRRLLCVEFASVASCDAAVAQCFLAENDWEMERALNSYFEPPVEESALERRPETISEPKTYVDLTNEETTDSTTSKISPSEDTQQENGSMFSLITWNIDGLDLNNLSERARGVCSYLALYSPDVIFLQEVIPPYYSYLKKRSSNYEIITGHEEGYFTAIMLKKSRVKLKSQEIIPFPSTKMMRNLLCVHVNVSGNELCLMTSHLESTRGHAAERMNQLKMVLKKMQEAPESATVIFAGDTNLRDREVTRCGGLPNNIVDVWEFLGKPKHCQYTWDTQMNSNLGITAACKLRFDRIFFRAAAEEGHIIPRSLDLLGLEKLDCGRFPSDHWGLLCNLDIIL
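Incubation: 2 h at 37 °C; Test system: recombinant human TDP2; Quantity: enzyme 120 nM; Read-out basis: percent inhibition; Medium: 50 mM Tris-HCl pH 7.5 with Mg2+, KCl, DTT, BSA; Repeats: single replicate; Compound: 12.8 µM single point, 1% DMSO; Signal: epi absorbance; Reagent: 5 mM T5PNP chromogenic substrate; Benchmarks: no-enzyme high, DMSO-plus-enzyme low.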
IN multimer up = counter-screen for LEDGF/p75 integration inhibitors: HIV-1 integrase multimerization activators; shares compounds with LEDGF integ inh; TR-FRET HIV-1 integrase multimerization, biochemical; activation, % at 7.7 µM; 2,000 compounds, 17% hits; AID 1053131; in the data active = activation above about 8.9%
TR-FRET interf = optically interferes with TR-FRET readout in LEDGF counter-screen; shares compounds with LEDGF integ inh; TR-FRET optical interference counterscreen, HIV-1 IN multimerization; inhibition, % at 7.7 µM; 2,000 tested, under 10 active; AID 1053135;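 active = inhibition above the mean over all tested compounds plus 3 SD, which no compound reached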;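 note: 0% = integrase with antibodies and DMSO and 100% = antibodies without integrase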
LEDGF integ conf = confirmation of HIV-1 LEDGF/p75-dependent integration inhibitors | shares compounds with LEDGF integ inh | TR-FRET LEDGF/p75-dependent HIV-1 integration, biochemical | inhibition, % at 3.7 µM | 2,000 compounds, 36% hits | AID 1053136; in the data active = inhibition above about 14%
* hit, by the source's call; / = no result given. This is a sample that favours compounds with a hit; in the whole collection about 1.9% have one here.

SMILES | Rin1 Abl inh | MBD2 DNA inh | LEDGF integ inh | UHRF1 binding | TDP2 absorb | IN multimer up | TR-FRET interf | LEDGF integ conf
COC(=O)c1ccccc1NC1=C/C(=N\S(=O)(=O)c2ccc(C(=O)O)cc2)c2ccccc2C1=O | -1 | / | / | / | / | / | / | /
COC(=O)C[C@H]1CC[C@@H]2[C@H](COc3ccc(NC(=O)c4cccc(Cl)c4)cc3C(=O)N2C)O1 | / | 4 | 0 | 1 | 8 | / | / | /
CCCCNC(=O)COC(=O)c1c2c(nc3ccccc13)/C(=C/c1cccs1)CC2 | 2 | -5 | 1 | -3 | 2 | / | / | /
O=C(NNC(=O)C1CCN(S(=O)(=O)c2ccc(Cl)cc2)CC1)c1ccc(Cl)cc1 | 1 | -5 | 84* | 2 | 4 | 0 | 2 | 6
Cc1ccc(C)c(OCc2cc(C(=O)N3CCNC(=O)C3)no2)c1 | 5 | 1 | 27* | 3 | 18 | -1 | 4 | 4
COC(=O)[C@]12C[C@H](CC(=O)N3CCSCC3)C(=O)N(CCc3ccc(OC)c(OC)c3)C1=C[C@H](C(C)C)O[C@@H]2C1CC1 | / | -5 | 1 | 1 | 0 | / | / | /
Cc1ccccc1NC(=O)OC1CCC12CCCCC2 (configuration not stated) | / | 7 | -1 | -4 | 1 | / | / | /
Cn1nnnc1SCC(=O)N1CCN(c2ccc(Cl)cc2)CC1 | 0 | 2 | 57* | -1 | 7 | 1 | -3 | 2
O=C(COC(=O)c1c2c(nc3ccccc13)/C(=C\c1ccco1)CC2)NC1CCCC1 | -2 | 11 | 28* | 19 | -1 | 34* | -121 | 50*
C[C@@H]1CCN(C2CC2)S(=O)(=O)c2c(cccc2N2CCC[C@@H]2CO)O1 | / | 0 | 4 | -4 | -5 | / | / | /
Cc1ccccc1-n1c(=O)cc(N2CCN(Cc3ccccc3)CC2)[nH]c1=O | 2 | -9 | 18* | -1 | 13 | 0 | 0 | 1
COc1ccc([C@H]2OC(=O)C[C@@H]2C(=O)N2CCCCC2)cc1OC | / | -5 | -1 | -1 | 9 | / | / | /
COc1ccccc1-c1nnc2sc(COc3ccccc3)nn12 | 1 | 3 | 28* | -2 | 9 | 1 | -3 | 7
COc1ccc(OC)c(CNC(=O)CCNC(=O)Cn2ccc3ccccc3c2=O)c1 | -1 | -2 | 47* | 3 | -4 | -1 | 4 | 3
COc1ccc(C(=O)N(c2ccc(OC)cc2)S(=O)(=O)c2cccs2)cc1 | 2 | -8 | 24* | 1 | 0 | 0 | -2 | -2
Cc1cc(C)c(OC2(c3ccccc3)OC(=O)c3ccccc32)c(C)c1 (configuration not stated) | 0 | -2 | 31* | -1 | 2 | 3 | -9 | -5
COC(=O)C1=C(C)N(Cc2ccc(F)cc2)C(=S)NC1c1cccc(Br)c1 (configuration not stated) | / | 3 | -1 | -1 | -7 | / | / | /
CCOC(=O)[C@@H]1CSCCS(=O)(=O)N1Cc1ccccc1 | / | 0 | -2 | -3 | -6 | / | / | /
CCCOc1cccc(C(=O)NCCNC(=O)c2ccccn2)c1 | 3 | 2 | 2 | 0 | 2 | / | / | /
COc1cccc(Cn2cc(COC(=O)NCCc3c[nH]c4ccccc34)nn2)c1 | / | 2 | -1 | 3 | 2 | / | / | /
O=C(/C(=N/N=C/c1ccc(O)c(O)c1O)c1ccccc1)c1ccccc1 | 12* | 0 | 14* | -3 | -11 | 3 | -13 | 28*
Cc1cc([N+](=O)[O-])ccc1NCc1ccccc1 | 4 | / | / | / | / | / | / | /
COc1cc(C2C3=C(COC3=O)Oc3cc4c(cc32)OCO4)cc(OC)c1O (configuration not stated) | 8 | -1 | 23* | 1 | 1 | 0 | 2 | -3
Cc1ccccc1Cn1ccc2ccc(-c3ccc4ccn(Cc5ccccc5)c4c3)cc21 | / | 4 | -3 | -2 | 0 | / | / | /
O=C(Nc1ccc(F)cc1)OCCN1C(=O)CCC12CCC(c1ccc(Cl)cc1)CC2 (configuration not stated) | / | -1 | 1 | 3 | -2 | / | / | /
SMILES | Rin1 Abl inh | MBD2 DNA inh | LEDGF integ inh | UHRF1 binding | TDP2 absorb | IN multimer up | TR-FRET interf | LEDGF integ conf
COc1ccc(OC)c(NC(=O)CSc2nnc(CNC(=O)c3ccco3)o2)c1 | -4 | -3 | -2 | 8 | 1 | / | / | /
O=C(NC(=S)N(CCc1ccccc1)CCc1ccccc1)c1ccco1 | 0 | 1 | 15* | -5 | 3 | -2 | 8 | 20*
COc1cccc(-n2c(SCc3cc(=O)oc4cc(O)c(O)cc34)nc3ccccc3c2=O)c1 | -4 | 7 | 27* | 15 | -11 | 14* | -50 | 72*
Cc1ccc(S(=O)(=O)c2nc(-c3ccco3)oc2SC(C)C)cc1 | 2 | -8 | 16* | 1 | -12 | 3 | -14 | 2
Cc1cc(-c2n[nH]c(=S)n2N=Cc2cccc(Oc3ccccc3)c2)n[nH]1 | / | -4 | -5 | -1 | 4 | / | / | /
CC(C)NC(=O)N(C)C[C@H]1Oc2c(NS(=O)(=O)c3ccccc3)cccc2C(=O)N([C@H](C)CO)C[C@@H]1C | -1 | -2 | 35* | -3 | 7 | 1 | -4 | 1
COc1ccc2nc(N3C(=O)C(O)=C(C(=O)c4ccco4)C3c3ccc(C)o3)sc2c1 (configuration not stated) | 1 | -3 | 14* | 0 | -9 | 2 | -12 | 9
CCC(CO)Oc1cc(NC(=O)c2ccc(F)cc2)c2ncn(C(C)C)c2c1 (configuration not stated) | 0 | 4 | -1 | 7 | -7 | / | / | /
CC1C/C=C/C=C/C=C/C=C/C(O[C@@H]2O[C@H](C)[C@@H](O)[C@H](N)[C@@H]2O)CC2OC(O)(CC(O)CC3OC3/C=C/C(=O)O1)CC(O)C2C(=O)O (some centres not stated) | / | 4 | 21* | 10 | 9 | 1 | -4 | 35*
CCCCCCCCNS(=O)(=O)CC1NCc2ccc(C)cc21 (configuration not stated) | / | -7 | 4 | -6 | -5 | / | / | /
COc1ccc(N2CCN(CCCNC(=O)COc3ccc(F)cc3)CC2)cc1 | / | -4 | -1 | 0 | 3 | / | / | /
Cn1c(SCC(=O)NC(=O)NCc2ccco2)nnc1-c1ccccc1 | 1 | 5 | 22* | 22* | -16 | 8 | -39 | 8
COc1ccc(C(=O)N2N=C3CC(C)(C)OCC3C2c2ccccc2)cc1 (configuration not stated) | 1 | -4 | 66* | 2 | -10 | 0 | 1 | -7
O=C(C1CC1)C1(C(=O)N2CCOCC2)CC(c2ccccn2)=NO1 (configuration not stated) | / | 2 | -1 | 5 | -5 | / | / | /
